Measured values from different studies.
Lines come from different studies, so protocols differ.
Organism: Escherichia coli
Effect on: microbial growth

SMILES | technique | strain | time | notes | MIC
COc1cc2cc(CNCCC3CCN(C4CCCC4)CC3)c(SCc3ccccc3)nc2c(OC)c1OC | broth dilution | – | – | – | > 128 µg/mL
Cc1ccc2[nH]nc(-c3nnc(Nc4ccc(F)cc4)s3)c2c1 | – | ATCC25922 | – | – | 51.9 µg/mL
CN(C)c1cc(NC(=O)CNC(C)(C)C)c(O)c2c1C[C@H]1C[C@H]3[C@H](N(C)C)C(O)=C(C(N)=O)C(=O)[C@@]3(O)C(O)=C1C2=O | – | – | – | – | ≤ 0.5 µg/mL
c1ccc(CSc2nc3ccc(-c4ccccc4)cc3cc2CNCCC2CCN(C3CCCC3)CC2)cc1 | broth dilution | – | – | – | 16 µg/mL
CC(=O)OCc1nn(C)c2nc(N)[nH]c(=O)c2c1=O | broth dilution | BW25113 | 18 h | – | 25 µg/mL
CC(=O)OCC1=C(C(=O)O)N2C(=O)[C@@H](NC(=O)Cc3cccs3)[C@H]2SC1 | broth dilution | ATCC10536 | – | – | 3.12 µg/mL
CC(C)c1ccc(/C=C2\N=C(SCC(=O)O)N(c3ccccc3)C2=O)cc1 | broth dilution | ATCC25 ATCC25922 | – | – | 15 µg/mL
c1ccc(CSc2nc3ccccc3cc2CNCc2ccc(CN3CCCC3)cc2)cc1 | broth dilution | – | – | – | > 128 µg/mL
C[C@@H](O)[C@H]1C(=O)N2C(C(=O)O)=C(S[C@@H]3CN[C@H](C(=O)N(C)C)C3)[C@H](C)[C@H]12 | – | ATCC25922 | – | drug-resistant strain | 0.15 µg/mL
CN1CCN(CCNCc2cc3cc(-c4ccccc4)ccc3nc2SCc2ccccc2)CC1 | broth dilution | – | – | – | 16 µg/mL
CNC(C)C1CCC(N)C(OC2C(N)CC(N)C(OC3OCC(C)(O)C(NC)C3O)C2O)O1 (stereo not drawn) | broth dilution | – | – | – | 2 µg/mL
COc1ccc(-n2nc(C(=O)c3ccc(Nc4cnccn4)cc3)sc2=N)cc1 | broth dilution | ATCC10536 | – | – | 12.5 µg/mL
Cc1ccc2[nH]nc(-c3nnc(Nc4ccc(C(F)(F)F)cc4)s3)c2c1 | – | ATCC25922 | – | – | 43.3 µg/mL
CO/N=C(\C(=O)N[C@@H]1C(=O)N2C(C(=O)O)=CCS[C@H]12)c1csc(N)n1 | broth dilution | ATCC25922 | – | – | 0.125 µg/mL
O=C(N[C@H](CO)[C@H](O)c1ccc([N+](=O)[O-])cc1)C(Cl)Cl | broth dilution | ATCC10536 | – | – | 3.12 µg/mL
CCN1CCC(CCNCc2cc3cc(OC)c(OC)c(OC)c3nc2SCc2ccccc2)CC1 | broth dilution | – | – | – | > 128 µg/mL
C[C@@H](O)[C@H]1C(=O)N2C(C(=O)O)=C(S[C@@H]3CN[C@H](C(=O)N(C)C)C3)[C@H](C)[C@H]12 | broth dilution | ATCC25922 | – | – | < 0.5 µg/mL
COc1ccc(N2N=C(C(=O)c3ccc(Nc4cnccn4)cc3)SC2=C(C#N)C#N)cc1 | broth dilution | ATCC10536 | – | – | 6.25 µg/mL
Cc1cc(O)cc(Nc2nnc(-c3n[nH]c4ccc(C)cc34)s2)c1 | – | ATCC25922 | – | – | 176 µg/mL
COc1ccc2ccc(O)c(/C=N/[C@H]3CCCC[C@H]3/N=C/c3ccc(-c4ccccc4)cc3O)c2c1 | broth dilution | – | – | clinical isolate | > 40 µM
Cc1ccc2[nH]nc(-c3nnc(Nc4ccc(O)cc4)s3)c2c1 | – | ATCC25922 | – | – | 64.7 µg/mL

SMILES | technique | strain | time | notes | MIC
CCN(CC)c1ccc(C=NC(=O)c2ccc3ccccc3c2)c(O)c1 | broth dilution | ATCC25922 | – | – | > 256 µg/mL
c1ccc(CSc2nc3ccc(-c4ccccc4)cc3cc2CNCc2ccc(CN3CCCC3)cc2)cc1 | broth dilution | – | – | – | > 128 µg/mL
CO/N=C(\C(=O)N[C@@H]1C(=O)N2C(C(=O)O)=C(CSc3nc(=O)c(=O)[nH]n3C)CS[C@H]12)c1csc(N)n1 | broth dilution | ATCC25922 | – | – | 16 µg/mL
COc1cc2cc(CNCCN3CCN(C)CC3)c(SCc3ccccc3)nc2c(OC)c1OC | broth dilution | – | – | – | > 128 µg/mL
O=C1/C(=C/c2ccc3ccccc3c2O)NC(=S)N1c1ccccc1 | broth dilution | ATCC25 ATCC25922 | – | – | 16 µg/mL
O=C(O)c1cn(C2CC2)c2cc(N3CCNCC3)c(F)cc2c1=O | broth dilution | ATCC25922 | 16 h | – | 0.1 µM
CC(C)(O/N=C(\C(=O)N[C@@H]1C(=O)N2C(C(=O)[O-])=C(C[n+]3ccccc3)CS[C@H]12)c1csc(N)n1)C(=O)O | – | – | – | – | 0.25 µg/mL
CC1(C)S[C@@H]2[C@H](NC(=O)[C@H](N)c3ccccc3)C(=O)N2[C@H]1C(=O)O | broth dilution | ATCC25922 | 18 h | dark | 16 µM
COc1ccc2ccc(O)c(/C=N/[C@H]3CCCC[C@H]3/N=C/c3c(O)cccc3F)c2c1 | broth dilution | – | – | clinical isolate | > 40 µM
Cc1ccc2[nH]nc(-c3nnc(Nc4ccc(Br)cc4)s3)c2c1 | – | ATCC25922 | – | – | 251 µg/mL
COc1ccc(N2N=C(C(C)=O)SC2=C(C#N)C(=O)c2ccc(Nc3cnccn3)cc2)cc1 | broth dilution | ATCC10536 | – | – | 6.25 µg/mL
COc1ccc2ccc(O)c(/C=N/[C@H]3CCCC[C@H]3/N=C/c3ccc(OCCN4CCCCC4)cc3O)c2c1 | broth dilution | – | – | clinical isolate | > 40 µM
Cc1ccc2[nH]nc(-c3nnc(Nc4ccc(Cl)c(Br)c4)s3)c2c1 | – | ATCC25922 | – | – | 247 µg/mL
CCOC(=O)C(C)c1n[nH]c2nc(N)[nH]c(=O)c2c1=O (stereo not drawn) | broth dilution | BW25113 | 18 h | – | > 100 µg/mL
CCN(CC)c1ccc(C=NNC(=O)c2ccc(Cl)cc2)c(O)c1 | broth dilution | ATCC25922 | – | – | > 256 µg/mL
CC[C@H]1OC(=O)[C@H](C)[C@@H](O[C@H]2C[C@@](C)(OC)[C@@H](O)[C@H](C)O2)[C@H](C)[C@@H](O[C@@H]2O[C@H](C)C[C@H](N(C)C)[C@H]2O)[C@](C)(O)C[C@@H](C)CN(C)[C@H](C)[C@@H](O)[C@]1(C)O | – | ATCC25922 | – | – | < 98 µg/mL
N#CC(C#N)=C1SC(C(=O)c2ccc(Nc3cnccn3)cc2)=NN1c1ccccc1 | broth dilution | ATCC10536 | – | – | 50 µg/mL
CCCCCCCCCCCC[N+](C)(C)Cc1ccccc1 | – | – | – | – | 63 µM
CO[C@H]1/C=C/O[C@@]2(C)Oc3c(C)c(O)c4c(O)c(c(/C=N/N5CCN(C)CC5)c(O)c4c3C2=O)NC(=O)/C(C)=C\C=C\[C@H](C)[C@H](O)[C@@H](C)[C@@H](O)[C@@H](C)[C@H](OC(C)=O)[C@@H]1C | broth dilution | – | – | – | 8 µM
Cc1onc(-c2ccccc2)c1C(=O)N[C@@H]1C(=O)N2[C@@H]1SC(C)(C)[C@@H]2C(=O)O | broth dilution | ATCC25922 | – | – | < 0.5 µg/mL
C[C@@H](O)[C@H]1C(=O)N2C(C(=O)O)=C(SCCN=CN)C[C@H]12 | – | – | – | – | ≤ 0.25 µg/mL
